Compound activity from PubChem BioAssay.
This is a sample that favours compounds with a hit; in the whole collection about 2.4% have one here.
VIM-2 inh: VIM-2 metallo-beta-lactamase inhibitors, primary screen, biochemical, epi-absorbance readout, Pseudomonas aeruginosa enzyme | purified VIM-2, nitrocefin hydrolysis, epi-absorbance fluorescence | inhibition, % at 5.6 µM | 290,000 compounds, 0.89% hits;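 active = inhibition above the mean of all tested compounds plus 3 SD, cutoff set per screening run, cut at about 7.5% in these data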;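 note: red hydrolysis product quenches plate fluorescence so inhibitors raise well fluorescence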
IMP-1 inhibitor: IMP-1 metallo-beta-lactamase inhibitors, primary screen, biochemical, epi-absorbance readout, Pseudomonas aeruginosa enzyme | metallo-beta-lactamase IMP-1 (Pseudomonas aeruginosa) | purified IMP-1, nitrocefin hydrolysis, epi-absorbance fluorescence | inhibition, % at 5.6 µM | 290,000 compounds, 0.45% hits | AID 1556, 2009;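 active = inhibition above the mean plus 3 SD of all compounds in the same screening run, cut at about 4.5% in these data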
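System – purified recombinant IMP-1 beta-lactamase · Input – IMP-1 dispensed at 0.2 nM · Timing – 15 min preincubation plus 25 min reaction at 25 °C · Signal – Epi-absorbance fluorescence, 480 nm excitation, 530 nm emission · Measure – percent IMP-1 inhibition derived from blank-referenced optical density · Controls – Enzyme-plus-DMSO low control, enzyme-free DMSO high control · Replication – singlicate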
sPLA2-III inh: human group III sPLA2 inhibitors, primary screen, biochemical, QFRET, BODIPY PC-A2 liposome substrate. QFRET BODIPY PC-A2 liposome hydrolysis, fluorescence. inhibition, % at 12.2 µM. 370,000 compounds, 0.56% hits;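 active = inhibition above mean plus 3 SD of compounds lying within the high and low control bounds, cut at about 19% in these data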
PfM18AAP inh-1: PfM18AAP inhibitors, malaria aminopeptidase, primary screen, biochemical, QFRET, recombinant enzyme; M18 aspartyl aminopeptidase (Plasmodium falciparum 3D7); H-Glu-NHMec fluorogenic cleavage; inhibition, % at 7.35 µM; 290,000 compounds, 1.2% hits; AID 1822, 2009;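 active = inhibition above the campaign mean inhibition over all tested compounds plus 3 SD, cut at about 28% in these data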
PfM18AAP inh-2: PfM18AAP inhibitors, malaria aminopeptidase, confirmation, biochemical, QFRET, recombinant enzyme, triplicate; shares compounds with PfM18AAP inh-1; H-Glu-NHMec fluorogenic cleavage; inhibition, % at 7.35 µM; 2,400 compounds, 28% hits;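 active = mean inhibition over replicate wells above the hit cutoff set for the earlier primary screen, cut at about 29% in these data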
CTSL1 counter: cathepsin L1 inhibitors, retest, confirmation, counter-screen for PFM18AAP inhibitor project, biochemical, QFRET, triplicate | shares compounds with PfM18AAP inh-1 | purified cathepsin L1, Z-Leu-Arg-MCA fluorescence | inhibition, % at 5.96 µM | 2,400 tested, under 10 active | AID 2178, 2009;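 active = average inhibition across replicates above the hit cutoff set in the earlier primary screen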
Target sequence (P07711 whole entry, looked up): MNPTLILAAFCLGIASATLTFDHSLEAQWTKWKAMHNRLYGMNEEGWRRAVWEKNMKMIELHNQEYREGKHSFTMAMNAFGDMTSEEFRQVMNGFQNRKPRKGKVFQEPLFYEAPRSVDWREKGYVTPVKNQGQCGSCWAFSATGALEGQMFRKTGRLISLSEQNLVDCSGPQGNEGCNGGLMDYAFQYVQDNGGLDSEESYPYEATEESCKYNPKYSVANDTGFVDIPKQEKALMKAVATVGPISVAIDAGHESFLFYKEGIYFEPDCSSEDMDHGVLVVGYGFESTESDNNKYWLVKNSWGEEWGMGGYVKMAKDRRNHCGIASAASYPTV
Hits are given with their value; 0 = inactive; - = no result given.

SMILES	VIM-2 inh	IMP-1 inhibitor	sPLA2-III inh	PfM18AAP inh-1	PfM18AAP inh-2	CTSL1 counter
CCCCCN(C(=O)CCC(=O)OCc1cc(C)ccc1C)c1c(N)n(CCCC)c(=O)[nH]c1=O	-	-	0	-	-	-
CC1=C2NC(N)=[N+](CC3CC3)C(Cc3ccccc3)[C@@H]2n2c(=O)n(-c3ccccc3)c(=O)n2C1 (some centres undefined)	-	-	0	-	-	-
S=c1nc[nH]c2c1ncn2C1CCCC1	0	0	0	0	0	0
CCc1nnc(N/N=C/c2ccc(-c3ccc([N+](=O)[O-])cc3)o2)n1N	0	0	0	43	0	0
O=C(O)C1CCN(c2nc(-c3ccccc3)c3cc(Br)ccc3n2)CC1	0	0	0	0	-	-
COc1ccc([C@H]2OC(=O)C[C@@H]2C(=O)N2CCCCC2)cc1OC	-	-	0	-	-	-
COC(=O)Oc1ccc(/C=C/C(=O)OC(C)C)cc1OC(=O)OC	0	0	0	72	43	0
CCOc1cc(C2NC(=O)NC2=O)ccc1O (centres undefined)	0	0	0	35	0	0
O=C(CSc1nc2ncccc2[nH]1)N1CCOCC1	-	-	0	-	-	-
Cc1ccccc1CN1CCCCC(NC(=O)Nc2ccccc2-c2ccccc2)C1=O (centres undefined)	-	-	0	-	-	-
Cc1cc(NC(=O)CCC(=O)N(CC(=O)NC2CCCC2)c2ccc(Cl)c(Cl)c2)no1	0	0	0	0	-	-
O=C(O)c1ccnc(SCC(=O)c2ccccc2)c1	0	0	0	50	0	0
Cc1cccc(N2C(=O)C3C4C=CC(C5CC45)C3C2=O)n1 (centres undefined)	0	0	0	0	-	-
C=CCSC1=N/C(=C\c2cc(OCC)c(OC(C)=O)c([N+](=O)[O-])c2)C(=O)S1	0	0	0	38	0	0
S=C(NCc1ccc2c(c1)OCO2)NCc1ccc2c(c1)OCO2	0	0	0	0	-	-
COc1cc(/C=N/NC(=O)CC#N)cc(Br)c1O	0	0	0	57	0	0
COc1ccc(C=C2CS(=O)(=O)CC(=Cc3ccc(OC)cc3)C2=O)cc1	-	-	0	-	-	-
CCOC(=O)c1ccc(NC(=S)Nc2cccc(C)n2)cc1	0	0	0	0	-	-
Cc1nc(N2C(=O)C(=O)/C(=C(/O)c3ccccc3)C2c2ccco2)sc1C (centres undefined)	0	0	0	37.6	0	0
CC(C)[C@H](NC(=O)c1nn(Cc2ccccc2)c(=O)c2ccccc12)C(=O)O	0	0	0	36	0	0
Cc1ccccc1NC(=S)Nn1cnnc1	0	0	0	73	52	0
O=C1CC(c2ccccc2)=NN1c1nc(-c2ccccc2)cs1	0	0	0	33	0	0
Cc1nnc(N/N=C\c2ccc(-c3ccccc3[N+](=O)[O-])o2)n1N	0	0	0	43	0	0
O=C(CC1CCCC1)Nc1ccc2c(c1)CCC2	0	0	0	46	0	0
O=C(O)C1CCN(S(=O)(=O)c2ccc(N3CCCC3C(=O)O)c([N+](=O)[O-])c2)CC1 (centres undefined)	0	0	0	36	0	0
SMILES	VIM-2 inh	IMP-1 inhibitor	sPLA2-III inh	PfM18AAP inh-1	PfM18AAP inh-2	CTSL1 counter
CCOC(=O)C1=C(CSc2nc(-c3ccncc3)ccc2C#N)OC(N)=C(C#N)C1c1ccc(OC)cc1 (centres undefined)	0	0	0	34	0	0
O=c1c2ccccc2nc2n1CCCCC2	0	0	0	0	-	-
O=S1(=O)c2ccccc2-c2c(nnn2Cc2ccccc2)CN1C1CC1	-	-	0	-	-	-
O=C(NNC(=O)c1cc(Cl)ccc1O)c1cccs1	0	0	0	35	0	0
Cc1ccc(/C(O)=C/c2nc3cc(C)ccc3oc2=O)cc1	0	0	0	39	0	0
COc1ccc(C(=O)NCC(=O)N/N=C/c2ccco2)cc1OC	0	0	0	44	0	0
O=C(O)c1cc([N+](=O)[O-])c(N2CCCC2)c([N+](=O)[O-])c1	0	0	0	38	0	0
Cc1cc(=O)n2c(-c3ccccc3C)n[nH]c2n1	0	0	0	0	-	-
O=C(NNc1cccc(Cl)n1)c1c(Cl)cccc1Cl	0	0	0	56	0	0
CC(C)CCN(C)C1CCN(C(=O)Nc2ccccc2)CC1	-	-	0	-	-	-
O=C(Cc1ccc(Cl)c(Cl)c1)NNC(=S)NCC1CCCO1 (centres undefined)	0	0	0	0	-	-
CCCCN(CC)CCNC(=O)c1cn(C)c(=O)c2c1c1ccccc1n2C	0	0	0	0	-	-
Oc1ccc(/C=N/NC(=S)NCCN2CCOCC2)c(O)c1	0	0	0	52	0	0
CCNC(=S)NNC(=O)c1ccc(OC)cc1	0	0	0	33.0	0	0
COCCN(C(=S)Nc1ccc(OC)c(Cl)c1)C1CCN(C(C)C)CC1	0	0	0	36	0	0
NC(=O)NNc1cccc(Cl)n1	0	0	0	47	0	0
COCCCNC(=O)C[C@H]1C[C@@]2(C(=O)OC)C(=C[C@H](C(C)C)O[C@@H]2C2CC2)N(Cc2ccco2)C1=O	-	-	0	-	-	-
CCOC(=O)Cc1csc(NC(=O)CSc2nnc(-c3ccc(C)cc3)o2)n1	0	0	0	32	0	0
NC(=O)c1sc2nc(N3CCOCC3)c3c(c2c1N)CCCC3	0	0	0	0	-	-
COc1ccc(NC(=S)NCCN2CCC(C)CC2)cc1Cl	0	0	0	36	0	0
CN(Cc1ccccc1)C(=O)c1ccc(Nc2nc(C(N)Cc3ccccc3)cs2)nc1 (centres undefined)	-	-	0	-	-	-
Oc1ccccc1N=Cc1ccc[nH]1	0	0	0	35	0	0
Cn1c(-c2ccco2)n[nH]c1=S	0	0	0	0	-	-
Cc1ccc(C(=O)CSc2ccccn2)cc1	0	0	0	44	0	0
O=C(NCc1ccccc1)C(c1ccc(-c2ccccc2)cc1)N1CCN(c2ccccc2F)CC1 (centres undefined)	-	-	0	-	-	-
SMILES	VIM-2 inh	IMP-1 inhibitor	sPLA2-III inh	PfM18AAP inh-1	PfM18AAP inh-2	CTSL1 counter
C=CCN1C(=O)/C(=C2/Sc3ccc(OC)cc3N2C)SC1=NCc1ccccc1	0	0	0	0	-	-
O=C(N[C@@H]1C[C@@H]2O[C@@H](CO)CC[C@@H]2O[C@@H]1CCc1ccc(-c2ccccc2)cc1)c1cnccn1	-	-	0	-	-	-
Cc1cc(C)c2c(=O)n(CC(=O)NCCCN3CCN(c4ccccc4F)CC3)sc2n1	0	0	-	47	0	0
Cc1ccc(C(=O)CSc2ncn[nH]2)cc1	0	0	0	0	-	-
Cc1cc(C)cc(NC(=O)Nn2cnnc2)c1	0	0	0	54	37	0
CCN1Cc2nnn(Cc3ccc(C)cc3)c2-c2ccccc2S1(=O)=O	-	-	0	-	-	-
